The values that follow come from ChEMBL document CHEMBL3627626, “6-Substituted Pyrrolo[2,3-d]pyrimidine Thienoyl Regioisomers as Targeted Antifolates for Folate Receptor α and the Proton-Coupled Folate Transporter in Human Tumors” (J Med Chem, 2015).

In data set [1] the test system is Mus musculus. Nature of the data set: Toxicity in folate-replete diet fed NCR SCID mouse xenografted with human SKOV3 cells expressing RFC/PCFT/FRalpha assessed as body weight loss at 16 mg/kg, iv administered every 4 days on day 3, 7, 11. The format is organism-based, SK-OV-3. The following applies: in vivo, 96 h.
In the next data set the test system is D4. Nature of the data set: Selectivity ratio of IC50 for human RFC expressed in Chinese hamster PC43-10 cells assessed as cell growth inhibition to IC50 for human FRbeta expressed in Chinese hamster D4 cells assessed as cell growth inhibition. The format is cell-based.
The subject of the next data set is SK-OV-3. Nature of the data set: Antitumor activity against human SKOV3 cells expressing RFC/PCFT/FRalpha xenografted in folate-deficient diet fed NCR SCID mouse assessed as delay in tumor growth at 16 mg/kg, iv administered every 4 days on day 3, 7, 11 measured twice per week. The data set is classed as functional, organism-based. The essentials: (§1)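 Ten-week-old female NCR SCID mice, fed a folate-deficient or standard folate-replete diet, were implanted subcutaneously and bilaterally with SKOV3 tumour fragments. Randomised at 5 mice/group. Dosed intravenously, 0.2 mL per injection, in 5% ethanol/1% Tween-80/0.5% NaHCO3 in water at pH 6.5, on days 3, 7 and 11. Tumours measured twice weekly and mice weighed daily. T/C taken on day 21; growth delay and log cell kill also reported.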

Data set [2] deals with T1, Proton-coupled folate transporter (Homo sapiens) (UniProt Q96NT5).
T1 sequence (whole entry): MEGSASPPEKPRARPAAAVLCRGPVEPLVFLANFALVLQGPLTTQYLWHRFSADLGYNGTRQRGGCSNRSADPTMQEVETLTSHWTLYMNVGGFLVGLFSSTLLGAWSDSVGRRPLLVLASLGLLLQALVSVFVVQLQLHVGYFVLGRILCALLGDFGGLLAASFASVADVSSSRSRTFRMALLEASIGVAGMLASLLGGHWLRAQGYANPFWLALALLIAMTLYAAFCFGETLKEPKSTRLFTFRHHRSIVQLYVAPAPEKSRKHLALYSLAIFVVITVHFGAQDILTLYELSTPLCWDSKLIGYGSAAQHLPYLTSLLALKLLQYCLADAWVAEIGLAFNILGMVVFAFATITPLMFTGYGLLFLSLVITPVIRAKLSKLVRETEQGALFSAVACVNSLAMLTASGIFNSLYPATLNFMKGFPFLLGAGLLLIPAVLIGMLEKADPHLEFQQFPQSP
Nature of the data set: Binding affinity to human PCFT expressed in Chinese hamster R2/PCFT4 cells assessed as increase in intracellular drug transport at 0.5 uM at 37 degC at pH 5.5 measured over 5 mins in presence of AGF94. The format is cell-based.

The target in data set [3] is T1, Proton-coupled folate transporter (Homo sapiens). Nature of the data set: Binding affinity to human PCFT expressed in Chinese hamster R2/PCFT4 cells assessed as intracellular drug transport rate at 37 degC at pH 6.8 measured over 2 mins by Lineweaver-Burk plot analysis. The format is cell-based. The method in brief: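 R2/PCFT4 CHO cells were grown as monolayers, transferred to spinner flasks, and used as suspensions (5–10 × 10⁷ cells). Uptake was quenched with ice-cold DPBS and cells were NaOH-solubilized. Results are pmol/mg protein; Kt and Vmax come from Lineweaver–Burke plots.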

Data set [4] deals with Mus musculus. Nature of the data set: Toxicity in folate-deficient diet fed NCR SCID mouse xenografted with human SKOV3 cells expressing RFC/PCFT/FRalpha assessed as body weight loss at 16 mg/kg, iv administered every 4 days on day 3, 7, 11 relative to control. The data set is classed as organism-based, SK-OV-3. The following applies: in vivo, 96 h. The method in brief:
as §1

For the next data set, the system named is IGROV-1. Nature of the data set: Antiproliferative activity against human IGROV1 cells after 96 hrs by CellTiter-Blue assay. The data set is classed as functional, cell-based. The following applies: IGROV-1, 96 h. The method in brief: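 IGROV1 and SKOV3 cells plated at ~2500–5000 cells/well in folate-free RPMI 1640 with 10% dialyzed FBS, antibiotics and 2 nM LCV, over a range of drug concentrations, ±200 nM folic acid in parallel. Incubated up to 96 h. Viability read by Cell Titer Blue fluorescence (ex 560/em 590 nm).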

Activity calls are given as the source filed them. The calls are words filed in the database; no cut-off is given here.

On to `Nc1nc2[nH]c(CCCc3cc(C(=O)N[C@@H](CCC(=O)O)C(=O)O)cs3)cc2c(=O)[nH]1`, for which the Activity entry in the data set on Mus musculus [1] is listed as “Non-toxic”; in the data set on Mus musculus [4] it was 12.1%. The Ratio IC50 in the data set on D4 is 1890. Besides, the result with SK-OV-3 was Active. In data set [2], the outcome was inactive. Moreover, in data set [3], the K is 0.17 µM. In the data set on IGROV-1, this compound had an IC50 of 0.77 nM.
